Data set [1] concerns Trypanosoma brucei. The experiment in a line: Antitrypanosomal activity against suramin sensitive Trypanosoma brucei Squib427 trypomastigotes assessed as reduction in parasitic cell viability measured after 72 hrs by resazurin dye based fluorimetric analysis. The data set is classed as functional, organism-based. As to conditions: Squib427, 72 h. Summed up: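 Suramin-sensitive Squib-427 trypomastigotes cultured in HMI-9 with 10% heat-inactivated FCS at 37 °C, 5% CO2. About 1.5 × 10^4 parasites per well, five concentrations (64, 16, 4, 1, 0.25 μM), DMSO ≤0.5%, 72 h at 37 °C. Resazurin added, fluorescence read 24 h later (ex 550/em 590 nm) as % viability reduction vs control. Suramin reference; duplicate experiments, mean ± S.E.M.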
(The colour change of resazurin is a common sign of viable cells or microbes.)

Data set [2] is described as follows: Cytotoxicity against human MRC5 SV2 cells assessed as reduction in cell viability measured after 72 hrs by resazurin dye based fluorimetric analysis.
Data set [3] deals with T1, Class 1 phosphodiesterase PDEB1 (Trypanosoma brucei, UniProt Q8WQX9).
T1 sequence (Q8WQX9 whole entry): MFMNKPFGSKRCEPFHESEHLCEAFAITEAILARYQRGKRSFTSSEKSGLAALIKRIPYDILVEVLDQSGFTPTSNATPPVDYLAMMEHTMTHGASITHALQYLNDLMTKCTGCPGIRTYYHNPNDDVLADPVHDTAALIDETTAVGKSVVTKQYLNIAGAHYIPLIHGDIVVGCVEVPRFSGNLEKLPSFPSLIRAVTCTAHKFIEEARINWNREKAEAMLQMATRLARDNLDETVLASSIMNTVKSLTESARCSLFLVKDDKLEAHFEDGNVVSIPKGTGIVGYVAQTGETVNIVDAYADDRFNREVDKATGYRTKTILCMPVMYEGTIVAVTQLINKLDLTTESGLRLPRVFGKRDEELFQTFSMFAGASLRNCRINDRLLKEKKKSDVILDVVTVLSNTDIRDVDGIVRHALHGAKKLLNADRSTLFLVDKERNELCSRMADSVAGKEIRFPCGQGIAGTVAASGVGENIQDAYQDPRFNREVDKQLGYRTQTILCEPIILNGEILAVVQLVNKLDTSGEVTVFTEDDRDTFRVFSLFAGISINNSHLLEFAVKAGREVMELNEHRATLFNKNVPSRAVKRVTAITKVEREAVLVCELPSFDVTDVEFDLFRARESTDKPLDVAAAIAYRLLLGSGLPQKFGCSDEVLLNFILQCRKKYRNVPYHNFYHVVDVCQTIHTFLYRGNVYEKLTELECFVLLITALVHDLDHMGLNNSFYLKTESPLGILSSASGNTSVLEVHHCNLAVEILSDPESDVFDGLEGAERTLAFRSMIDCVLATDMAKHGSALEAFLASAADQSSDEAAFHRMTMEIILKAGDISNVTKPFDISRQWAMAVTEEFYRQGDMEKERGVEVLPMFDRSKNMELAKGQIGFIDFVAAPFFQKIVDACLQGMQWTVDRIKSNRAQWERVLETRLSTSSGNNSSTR
The experiment in a line: Inhibition of Trypanosoma brucei PDEB1 catalytic domain (565 to 918 residues) expressed in Escherichia coli BL21 incubated for 20 mins using cAMP as substrate by PDELight HTS cAMP phosphodiesterase Kit based luminometry.

Data set [4] can be described thus: Cytotoxicity against human MRC5 SV2 cells assessed as reduction in cell viability at 64 uM measured after 72 hrs by resazurin dye based fluorimetric analysis.
Data set [5] concerns the target 3',5'-cyclic-AMP phosphodiesterase 4B (Homo sapiens, UniProt Q07343). As to the kind of experiment: Inhibition of human PDE4B catalytic domain incubated for 20 mins using cAMP as substrate by PDELight HTS cAMP phosphodiesterase Kit based luminometry.
The subject of data set [6] is Trypanosoma brucei. The experiment in a line: Antitrypanosomal activity against bloodstream of Trypanosoma brucei trypanosomes assessed as increase in intracellular cAMP level at 3.2 uM measured per 5x10^6 cells after 4 hrs by direct cAMP enzyme immunoassay kit based ELISA (reference value: 6.66 pmol). The data set is classed as functional. (Changes in cAMP serve as a functional read-out for many G protein-coupled receptors.)

The test system of data set [7] is Trypanosoma brucei. As to the kind of experiment: Antitrypanosomal activity against bloodstream of Trypanosoma brucei trypanosomes assessed as increase in intracellular cAMP level at 8 uM measured per 5x10^6 cells after 4 hrs by direct cAMP enzyme immunoassay kit based ELISA (reference value: 6.66 pmol). Type of data set: functional.

Chain of 3',5'-cyclic-AMP phosphodiesterase 4B (Q07343 whole entry, the tested form may be a part): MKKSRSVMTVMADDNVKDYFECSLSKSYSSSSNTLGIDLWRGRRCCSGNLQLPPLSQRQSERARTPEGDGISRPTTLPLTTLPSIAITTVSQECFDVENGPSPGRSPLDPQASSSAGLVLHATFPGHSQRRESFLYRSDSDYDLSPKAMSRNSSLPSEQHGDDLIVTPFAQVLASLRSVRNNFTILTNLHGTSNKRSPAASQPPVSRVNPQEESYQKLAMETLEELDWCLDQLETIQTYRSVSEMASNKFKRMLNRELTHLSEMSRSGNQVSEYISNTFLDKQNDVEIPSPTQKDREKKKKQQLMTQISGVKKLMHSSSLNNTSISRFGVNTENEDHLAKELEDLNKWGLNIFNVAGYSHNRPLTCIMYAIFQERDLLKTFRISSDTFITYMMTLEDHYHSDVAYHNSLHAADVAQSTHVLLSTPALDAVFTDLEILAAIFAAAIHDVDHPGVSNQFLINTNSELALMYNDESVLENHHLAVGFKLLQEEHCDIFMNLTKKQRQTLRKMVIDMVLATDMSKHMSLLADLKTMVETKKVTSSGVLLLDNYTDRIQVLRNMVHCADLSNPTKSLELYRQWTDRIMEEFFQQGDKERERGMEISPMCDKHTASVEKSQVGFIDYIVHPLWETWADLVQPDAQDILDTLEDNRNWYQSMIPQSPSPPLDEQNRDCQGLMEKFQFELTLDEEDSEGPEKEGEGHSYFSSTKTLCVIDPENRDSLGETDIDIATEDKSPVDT

Take `COc1ccc(C2=NN(C(C)C)C(=O)[C@@H]3CC=CC[C@H]23)cc1-c1ccc(C(=O)NCC(N)=O)cc1`: the IC50 in data set [1] (read-out: pIC50 (converted)) was 6310 nM. Also, in data set [2], the CC50 (commonly the concentration at which the toxic effect on the cells reaches its halfway point) at 72 h is 31600 nM.

Regarding `COc1ccc(C2=NN(C3CCCCCC3)C(=O)[C@@H]3CC=CC[C@H]23)cc1-c1ccc(C(=O)NCC(N)=O)cc1`, the IC50 in data set [1] (read-out: pIC50 (converted)) is 5010 nM. In data set [2], the CC50 at 72 h was 39800 nM.

Turning to `COc1ccc(C2=NN(C3CCCCCC3)C(=O)[C@@H]3CC=CC[C@H]23)cc1-c1ccc2c(c1)CNC2=O`, the Ki (in general, a dissociation constant, usually derived from enzyme kinetics or from competition with a known ligand) in data set [3] is 1580 nM.

With `COc1ccc(C2=NN(C(C)C)C(=O)[C@@H]3CC=CC[C@H]23)cc1N1CC(C(N)=O)C1`, the Ki in data set [3] was more than 10000 nM.

For the molecule `COc1ccc(C2=NN(C3CCCCCC3)C(=O)[C@@H]3CC=CC[C@H]23)cc1-c1ccc(C(=O)NCC(N)=O)c(F)c1`, the Ki in data set [3] was 794 nM.

`COCCN1Cc2cc(-c3cc(C4=NN(C5CCCCCC5)C(=O)[C@@H]5CC=CC[C@H]45)ccc3OC)ccc2C1=O` (relative stereo) had a Ki in data set [3] of 1260 nM.

For the molecule `COc1ccc(C2=NN(C3CCCCCC3)C(=O)[C@@H]3CC=CC[C@H]23)cc1C#Cc1cnco1` (relative stereo), the Ki in data set [3] is more than 10000 nM.

`C#Cc1cc(C2=NN(C3CCCCCC3)C(=O)[C@@H]3CC=CC[C@H]23)ccc1OC` (relative stereo) gave a Ki in data set [3] of 3980 nM.

In turn, `CCCCNC(=O)c1ccc(-c2cc(C3=NN(C(C)C)C(=O)[C@@H]4CC=CC[C@H]34)ccc2OC)s1` (relative stereo) showed a Ki in data set [3] of more than 10000 nM.

`COc1ccc(C2=NN(C(C)C)C(=O)[C@@H]3CC=CC[C@H]23)cc1-c1ccc(C(=O)NCc2ccco2)s1` (relative stereo): the Ki in data set [3] was more than 10000 nM.

`COc1ccc(C2=NN(C3CCCCCC3)C(=O)[C@@H]3CC=CC[C@H]23)cc1C#CC(=O)NCc1ccco1` (relative stereo): in data set [4], the Activity result is given as “Non-Toxic”. The Ki in data set [3] is 501 nM; in data set [5] it was 398 nM. Further, the IC50 in data set [1] (read-out: IC50) is 600 nM; in data set [1] (read-out: pIC50 (converted)), 631 nM. In data set [2], the CC50 at 72 h was 50100 nM.

`COc1ccc(C2=NN(C3CCCCCC3)C(=O)[C@@H]3CC=CC[C@H]23)cc1C#CC(N)=O` (relative stereo): in data set [1] (read-out: pIC50 (converted)), the IC50 is 1000 nM. Besides, in data set [2], the CC50 at 72 h is 10000 nM. Also, the figures for the Activity in data set [6] and in data set [7] were 19.8 pmol and 311 pmol, respectively.

Turning to `COc1ccc(C2=NN(C3CCCCCC3)C(=O)[C@@H]3CC=CC[C@H]23)cc1C#CC(=O)N1CCOCC1` (relative stereo), in data set [3], the Ki is 1000 nM.

With `COc1ccc(C2=NN(C3CCCCCC3)C(=O)[C@@H]3CC=CC[C@H]23)cc1-c1ccc(C(=O)NCC(N)=O)cc1C` (relative stereo), the Ki in data set [3] is more than 10000 nM.

With `COc1ccc(C2=NN(C3CCCCCC3)C(=O)[C@@H]3CC=CC[C@H]23)cc1C#CC(=O)NCC(N)=O` (relative stereo), the Ki in data set [3] was 631 nM. Further, in data set [1] (read-out: pIC50 (converted)), the IC50 is 3980 nM. Besides, the CC50 at 72 h in data set [2] was 3980 nM.

Molecule `COc1ccc(C2=NN(C(C)C)C(=O)[C@@H]3CC=CC[C@H]23)cc1-c1ccc(C(N)=O)s1` (relative stereo) gave a Ki in data set [3] of 10000 nM.

As for `CCCCNC(=O)C#Cc1cc(C2=NN(C3CCCCCC3)C(=O)[C@@H]3CC=CC[C@H]23)ccc1OC` (relative stereo), the Activity result in data set [4] is given as “Non-Toxic”. Besides, the results for the Ki in data set [3] and in data set [5] were 398 nM and 631 nM, respectively. In addition, the IC50 in data set [1] (read-out: IC50) is 600 nM; in data set [1] (read-out: pIC50 (converted)), 631 nM. In data set [2], the CC50 at 72 h is more than 63100 nM.

On to `COCCNC(=O)C#Cc1cc(C2=NN(C3CCCCCC3)C(=O)[C@@H]3CC=CC[C@H]23)ccc1OC` (relative stereo), for which the Ki in data set [3] is 794 nM; in data set [5] it was 1580 nM. The IC50 in data set [1] (read-out: pIC50 (converted)) is more than 63100 nM. Also, in data set [2], the CC50 at 72 h is more than 63100 nM.

For the molecule `COCCNC(=O)c1ccc(-c2cc(C3=NN(C(C)C)C(=O)[C@@H]4CC=CC[C@H]34)ccc2OC)s1` (relative stereo), the Ki in data set [3] is more than 10000 nM.

For the molecule `CCCCNC(=O)C1CN(c2cc(C3=NN(C(C)C)C(=O)[C@@H]4CC=CC[C@H]34)ccc2OC)C1` (relative stereo), in data set [3], the Ki was more than 10000 nM.

`COc1ccc(C2=NN(C(C)C)C(=O)[C@@H]3CC=CC[C@H]23)cc1-c1ccc(C(=O)NCC(N)=O)s1` (relative stereo) gave a Ki in data set [3] of more than 10000 nM.

In the case of `COc1cc(-c2cc(C3=NN(C4CCCCCC4)C(=O)[C@@H]4CC=CC[C@H]34)ccc2OC)ccc1C(=O)NCC(N)=O` (relative stereo), affinity in data set [3] was put at a Ki of 6310 nM.

Take `COc1ccc(C2=NN(C(C)C)C(=O)[C@@H]3CC=CC[C@H]23)cc1N1CC(C(=O)NCC(N)=O)C1` (relative stereo): in data set [3], the Ki was more than 10000 nM.

`COc1ccc(C2=NN(C3CCCCCC3)C(=O)[C@@H]3CC=CC[C@H]23)cc1-c1ccc2c(c1)CN(CC(N)=O)C2=O` (relative stereo) showed a Ki in data set [3] of 1260 nM.

For `COc1ccc(C2=NN(C3CCCCCC3)C(=O)[C@@H]3CC=CC[C@H]23)cc1-c1ccc(C(=O)NCC(N)=O)cc1F` (relative stereo), the Ki in data set [3] is 2000 nM.

Consider `COc1cc(C(=O)NCC(N)=O)ccc1-c1cc(C2=NN(C3CCCCCC3)C(=O)[C@@H]3CC=CC[C@H]23)ccc1OC` (relative stereo), for which, in data set [3], affinity was put at a Ki of 7940 nM.

On to `COc1ccc(C2=NN(C(C)C)C(=O)[C@@H]3CC=CC[C@H]23)cc1N1CC(C(=O)NCc2ccco2)C1` (relative stereo), for which the Ki in data set [3] is more than 10000 nM.

`COc1ccc(C2=NN(C3CCCCCC3)C(=O)[C@@H]3CC=CC[C@H]23)cc1-c1ccc(C(=O)NCC(N)=O)c(C)c1` (relative stereo): affinity in data set [3] was put at a Ki of 2000 nM.

For the origin of these results see ChEMBL document CHEMBL4346747, “Alkynamide phthalazinones as a new class of TbrPDEB1 inhibitors” (Bioorg Med Chem, 2019).
